Laboratory results from ChEMBL document CHEMBL5376016, “Synthesis of novel rapanone derivatives via organocatalytic reductive C-alkylation: biological evaluation of antioxidant properties, in vivo zebrafish embryo toxicity, and docking studies” (RSC Med Chem, 2024).
Values after ≈ are worked out from the molar mass of the structure shown.

How the values were obtained:
[1] = Acute toxicity in zebrafish embryo assessed as hatching rate at 20 to 160 uM measured after 48 hrs post fertilization relative to control; design: species or system Danio rerio; details: in vivo, dose 20-160 µM
Summary of the method: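 Controls were water and water with 0.5% DMSO. Incubation at 26.8 ± 1 °C, 20 embryos per well. Hatching scored over 0–96 hpf under an inverted microscope. Triplicate, three independent experiments; mean ± SD; ANOVA.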

[2] = Acute toxicity in zebrafish embryo assessed as morphological changes by measuring short tail at upto 160 uM measured after 96 hrs post fertilization; design: species or system Danio rerio; details: in vivo
Summary of the method: (§1)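 Wild-type Danio rerio embryos were exposed in milli-Q water with compound dissolved in DMSO (≤0.25 v/v final). Controls were milli-Q water and water with DMSO. Embryos were held at 26.8 ± 1 °C and scored by inverted microscope at 24–96 hpf, after exposure at 160 µM, for bent spine, yolk sac edema, pericardial edema, short tail and bent tail.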

[3] = Antioxidant activity assessed as DPPH radical scavenging activity after 30 mins by spectrophotometric analysis relative to control; type: functional; design: concentration or dose not given beside the values
Summary of the method: (§2)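 Ascorbic acid was the reference standard. For DPPH, 0.2 mM DPPH in methanol was kept in the dark, mixed with compound at 5–160 µM (DMSO stock), and incubated 30 min in the dark at room temperature, then A517 was read. %RSA = (Ac−As)/Ac×100. Triplicate runs; IC50 taken from the plot of % scavenging versus concentration.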

[4] = Acute toxicity in zebrafish embryo assessed as morphological changes by measuring pericardial edema at upto 160 uM measured after 96 hrs post fertilization; design: species or system Danio rerio; details: in vivo; summary of the method: as §1
[5] = Acute toxicity in zebrafish embryo assessed as morphological changes by measuring bent spine at upto 160 uM measured after 96 hrs post fertilization; design: species or system Danio rerio; details: in vivo; summary of the method: as §1
[6] = Antioxidant activity assessed as DPPH radical scavenging activity after 20 mins by […]; type: functional
[7] = Acute toxicity in zebrafish embryo assessed as survival rate at 96 hrs post fertilization relative to control; design: species or system Danio rerio; concentration or dose not given beside the values; details: in vivo
Summary of the method: (§3)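 Lethality endpoints were coagulation and absence of heartbeat, checked by inverted microscope. Survival was compared with untreated embryos across three independent experiments; mean ± SD, ANOVA.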

[8] = Acute toxicity in zebrafish embryo assessed as morphological changes by measuring yolk sac edema at upto 160 uM measured after 96 hrs post fertilization; design: species or system Danio rerio; details: in vivo; summary of the method: as §1
[9] = Acute toxicity in zebrafish embryo assessed as survival rate at 20 uM measured after 96 hrs post fertilization relative to control; design: species or system Danio rerio; details: in vivo; summary of the method: as §3
[10] = Antioxidant activity assessed as ABTS radical scavenging activity after 6 mins by spectrophotometric analysis relative to control; type: functional; design: concentration or dose not given beside the values
[11] = Antioxidant activity assessed as ABTS radical scavenging activity after 30 mins by […]
[12] = Acute toxicity in zebrafish embryo assessed as survival rate at 160 uM measured after 96 hrs post fertilization relative to control; design: species or system Danio rerio; details: in vivo; summary of the method: as §3
[13] = Acute toxicity in zebrafish embryo assessed as morphological changes by measuring bent tail at upto 160 uM measured after 96 hrs post fertilization; design: species or system Danio rerio; details: in vivo; summary of the method: as §1
[14] = Antioxidant activity assessed as DPPH radical scavenging activity after 30 mins by spectrophotometric analysis; type: functional; summary of the method: as §2
[15] = Antioxidant activity assessed as ABTS radical scavenging activity after 6 mins by spectrophotometric analysis; type: functional
[16] = Antioxidant activity assessed as ABTS radical scavenging activity after 30 mins by spectrophotometric analysis; type: functional

Structure (SMILES) | Activity [1] | Activity [2] | Activity [3] | Activity [4] | Activity [5] | IC50 [6] | survival at 96 h ([7]; read-out: Activity) | Activity [8] | survival at 96 h, 20 µM [9] | Activity [10] | IC50 [11] | survival at 96 h, 160 µM [12] | Activity [13] | IC50 [14] | IC50 [15] | IC50 [16] | survival at 96 h ([7]; read-out: Survival)
CCCCCCCCCCCC1=C(O)C(=O)C=C(O)C1=O [EMBELIN] | 75.66% | Toxic | 71.1% | Toxic | Toxic | 0.23 µg/mL (≈ 0.781 µM) | 70% | Toxic | 52% | 75.1% | 27.92 µg/mL (≈ 94.8 µM) | 70% | Toxic | 3.12 µM | 3.12 µM | 27.9 µg/mL (≈ 94.8 µM) | –
CCCCCCCCCCCC1=C(O)C(=O)C(Cc2cccc(Oc3ccccc3)c2)=C(O)C1=O | 75.66% | Toxic | 80% | Toxic | Toxic | – | 70% | Toxic | 52% | 80.2% | – | 70% | Toxic | 2.88 µM | 2.36 µM | – | –
C#Cc1ccc(CC2=C(O)C(=O)C(CCCCCCCCCCC)=C(O)C2=O)cc1 | 51.33% | Toxic | 50.3% | Toxic | Toxic | – | – | Toxic | – | 52.1% | – | – | Toxic | 4.9 µM | 4.72 µM | – | > 90%
CCCCCCCCCCCC1=C(O)C(=O)C(Cc2ccccc2Cl)=C(O)C1=O | 51.33% | Toxic | 50.3% | Toxic | Toxic | – | – | Toxic | – | 52.1% | – | – | Toxic | 4.62 µM | 5.54 µM | – | > 90%
